The values that follow come from ChEMBL document CHEMBL1131454 (J Med Chem, 1998).

Assay [1] has as its target T1, Progesterone receptor (Homo sapiens, UniProt P06401).
T1 sequence (P06401 whole entry): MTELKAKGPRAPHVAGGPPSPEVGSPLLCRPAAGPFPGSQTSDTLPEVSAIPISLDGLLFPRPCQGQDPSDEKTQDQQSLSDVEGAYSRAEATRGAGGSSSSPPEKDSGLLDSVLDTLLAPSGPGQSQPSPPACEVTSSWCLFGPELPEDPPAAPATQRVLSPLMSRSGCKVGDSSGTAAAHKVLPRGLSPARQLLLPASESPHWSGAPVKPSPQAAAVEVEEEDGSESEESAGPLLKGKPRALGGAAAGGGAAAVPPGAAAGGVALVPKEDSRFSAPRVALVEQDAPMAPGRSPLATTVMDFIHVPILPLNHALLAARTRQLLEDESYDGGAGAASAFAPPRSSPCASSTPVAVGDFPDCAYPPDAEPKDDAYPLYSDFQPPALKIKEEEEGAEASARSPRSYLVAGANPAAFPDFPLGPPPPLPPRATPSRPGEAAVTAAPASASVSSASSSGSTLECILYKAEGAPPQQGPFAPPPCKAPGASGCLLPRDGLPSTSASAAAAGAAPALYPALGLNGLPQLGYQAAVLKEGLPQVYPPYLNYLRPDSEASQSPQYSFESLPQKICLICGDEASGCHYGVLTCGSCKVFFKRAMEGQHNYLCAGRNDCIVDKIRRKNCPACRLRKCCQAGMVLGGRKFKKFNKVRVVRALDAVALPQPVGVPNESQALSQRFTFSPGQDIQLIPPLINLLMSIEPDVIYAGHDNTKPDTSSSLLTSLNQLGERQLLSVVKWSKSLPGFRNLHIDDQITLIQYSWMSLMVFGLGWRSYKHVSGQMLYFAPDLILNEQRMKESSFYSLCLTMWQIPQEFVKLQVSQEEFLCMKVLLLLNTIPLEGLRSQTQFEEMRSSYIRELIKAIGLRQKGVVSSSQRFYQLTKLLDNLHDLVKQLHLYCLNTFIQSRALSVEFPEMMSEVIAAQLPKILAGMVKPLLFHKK
The assay can be described thus: Antagonistic activity was determined in Human progesterone receptor(hPR) of CV-1 cells in cotransfection assay. Type of assay: functional, cell-based.

For assay [2], the target named is T1, Progesterone receptor. The assay can be described thus: Agonistic activity to the human progesterone receptor (hPR)assayed in CV-1 cells in cotransfection assay. Type of assay: functional, cell-based.
For assay [3], the target named is T2, Glucocorticoid receptor (Homo sapiens, UniProt P04150).
T2 sequence (P04150 whole entry): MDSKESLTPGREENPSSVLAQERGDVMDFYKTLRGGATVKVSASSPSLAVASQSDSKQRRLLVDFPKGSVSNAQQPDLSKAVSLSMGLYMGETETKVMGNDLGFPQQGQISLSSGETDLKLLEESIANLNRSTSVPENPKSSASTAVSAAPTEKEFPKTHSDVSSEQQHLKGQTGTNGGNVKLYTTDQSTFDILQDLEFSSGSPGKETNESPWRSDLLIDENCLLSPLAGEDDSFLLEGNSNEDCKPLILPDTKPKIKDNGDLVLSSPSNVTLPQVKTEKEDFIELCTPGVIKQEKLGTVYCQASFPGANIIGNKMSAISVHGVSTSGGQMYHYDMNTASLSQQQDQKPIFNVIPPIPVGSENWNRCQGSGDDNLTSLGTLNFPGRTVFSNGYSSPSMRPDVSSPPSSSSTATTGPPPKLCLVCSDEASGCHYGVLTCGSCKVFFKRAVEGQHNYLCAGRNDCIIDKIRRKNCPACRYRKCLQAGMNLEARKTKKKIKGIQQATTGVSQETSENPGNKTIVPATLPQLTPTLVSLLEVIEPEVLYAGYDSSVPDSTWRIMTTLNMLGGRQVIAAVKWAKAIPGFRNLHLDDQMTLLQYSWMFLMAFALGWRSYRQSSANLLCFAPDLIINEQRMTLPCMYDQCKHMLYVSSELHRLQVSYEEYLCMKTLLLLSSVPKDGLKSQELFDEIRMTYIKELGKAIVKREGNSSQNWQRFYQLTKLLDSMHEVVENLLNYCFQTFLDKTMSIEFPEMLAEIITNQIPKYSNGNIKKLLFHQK

In assay [4] the target is T3, Progesterone receptor (Homo sapiens) (UniProt P06401).
T3 sequence (whole entry): T1 sequence (P06401 whole entry)
The assay can be described thus: Human progesterone receptor (hPR) antagonist efficacy was determined as a function (%) of maximal inhibition of progesterone at EC50 value. Type of assay: functional. Put shortly:
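hPR antagonist-mode cotransfection in CV-1 cells transiently transfected by calcium phosphate coprecipitation with hPR plasmid, MTV-LUC reporter, pRS-β-Gal and filler DNA. […] Values come from one, two, or at least three experiments in triplicate.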

Assay [5] concerns the target T4, Androgen receptor (Homo sapiens, UniProt P10275).
T4 sequence (P10275 whole entry): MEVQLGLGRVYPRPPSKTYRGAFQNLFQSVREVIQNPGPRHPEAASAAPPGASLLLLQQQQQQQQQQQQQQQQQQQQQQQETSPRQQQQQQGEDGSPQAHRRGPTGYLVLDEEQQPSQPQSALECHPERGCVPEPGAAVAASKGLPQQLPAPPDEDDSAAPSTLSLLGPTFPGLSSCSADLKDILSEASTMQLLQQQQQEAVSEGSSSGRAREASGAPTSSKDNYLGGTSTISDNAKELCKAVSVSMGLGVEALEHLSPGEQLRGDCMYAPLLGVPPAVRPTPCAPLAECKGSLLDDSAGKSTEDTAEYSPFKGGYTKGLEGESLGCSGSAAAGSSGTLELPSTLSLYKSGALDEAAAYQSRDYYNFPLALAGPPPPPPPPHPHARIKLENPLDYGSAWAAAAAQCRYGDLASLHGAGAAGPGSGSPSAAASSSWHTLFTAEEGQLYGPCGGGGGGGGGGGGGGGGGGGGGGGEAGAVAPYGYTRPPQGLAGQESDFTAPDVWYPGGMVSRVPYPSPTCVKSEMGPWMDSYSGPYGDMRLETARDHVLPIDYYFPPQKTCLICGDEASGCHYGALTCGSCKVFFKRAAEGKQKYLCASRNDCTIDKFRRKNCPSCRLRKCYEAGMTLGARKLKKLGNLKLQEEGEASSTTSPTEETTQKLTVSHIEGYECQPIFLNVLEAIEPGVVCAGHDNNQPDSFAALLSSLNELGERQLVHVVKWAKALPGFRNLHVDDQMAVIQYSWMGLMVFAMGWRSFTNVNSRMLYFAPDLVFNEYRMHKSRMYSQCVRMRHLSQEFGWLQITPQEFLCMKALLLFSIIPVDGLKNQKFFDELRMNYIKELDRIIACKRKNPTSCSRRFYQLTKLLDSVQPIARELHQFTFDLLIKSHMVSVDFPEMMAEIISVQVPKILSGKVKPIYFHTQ

Assay [6] deals with T1, Progesterone receptor. The assay can be described thus: The binding affinity on Human progesterone receptor (hPR-A) using progesterone as radioligand.
Assay [7] concerns the target T4, Androgen receptor. The source holds these as a separate data set.
In assay [8] the target is T2, Glucocorticoid receptor. The source holds these as a separate data set.
In a further assay the target is Estrogen receptor (Homo sapiens, UniProt Q92731+P03372). The assay can be described thus: Antagonistic activity was determined in Human estrogen receptor(hER) of CV-1 cells in cotransfection assay. Type of assay: functional, cell-based.

pEC50, pIC50, pKi: −log10 of the molar value.

With `CC1=CC(C)(C)Nc2ccc3c(c21)C(c1ccc(Cl)c(C)c1)Oc1ccccc1-3` (stereo not drawn), the pIC50 – broadly, the negative decadic logarithm of the IC50, by convention in mol/L – against Progesterone receptor [1] is < 5.00; at Glucocorticoid receptor [3] it was 6.56; against Androgen receptor [7], 5.85. Besides, the pEC50 (as a rule, the EC50 on a negative log10 scale, so that one unit is a factor of ten) at Progesterone receptor [2] is 7.85. Besides, the Efficacy in assay [4] is < 20%. The negative-log Ki (pKi) (as a rule, −log10 of the Ki, conventionally taken in molar units) is 5.73 on Androgen receptor [5], 8.92 at Progesterone receptor [6] and 6.83 on Glucocorticoid receptor [8]. In addition, on Estrogen receptor, the concentration for half-maximal inhibition (IC50) (usually the midpoint of a concentration-inhibition curve) was 1220 nM.

As for `CC1=CC(C)(C)Nc2ccc3c(c21)C(c1ccc(Cl)c(Cl)c1)Oc1ccccc1-3` (stereo not drawn), the pIC50 is 6.14 at Progesterone receptor [1], 7.10 at Glucocorticoid receptor [3] and 6.02 at Androgen receptor [7]. Moreover, the pEC50 at Progesterone receptor [2] was 7.74. Moreover, the Efficacy in assay [4] came to 42%. Besides, the values for the pKi on Androgen receptor [5], at Progesterone receptor [6] and at Glucocorticoid receptor [8] were 5.23, 8.47 and 7.23, respectively. Besides, the IC50 at Estrogen receptor turned out to be 2632 nM.

Turning to `CC1=CC(C)(C)Nc2ccc3c(c21)C(c1ccc(C)c(F)c1)Oc1ccccc1-3` (stereo not drawn), the pIC50 against Progesterone receptor [1] is < 5.00; at Glucocorticoid receptor [3], 6.73; against Androgen receptor [7], 5.91. This compound also had a pEC50 at Progesterone receptor [2] of 7.80. Moreover, the Efficacy in assay [4] was < 20%. Further, the pKi was 5.80 on Androgen receptor [5], 8.74 at Progesterone receptor [6] and 7.22 at Glucocorticoid receptor [8]. Besides, the IC50 on Estrogen receptor is recorded as 1449 nM.

Regarding `CC1=CC(C)(C)Nc2ccc3c(c21)C(c1cccc(Cl)c1)Oc1ccccc1-3` (stereo not drawn), the pIC50 against Progesterone receptor [1] is 6.03; on Glucocorticoid receptor [3], 6.87; against Androgen receptor [7] it was 6.60. The pEC50 on Progesterone receptor [2] was 7.74. In assay [4], the Efficacy worked out at 37%. For the same compound, the values for the pKi on Androgen receptor [5], at Progesterone receptor [6] and at Glucocorticoid receptor [8] were 5.82, 9.37 and 7.24, respectively. Further, at Estrogen receptor, the IC50 is listed as 1480 nM.

As to `CC1=CC(C)(C)Nc2ccc3c(c21)C(c1cc(C)cc(Br)c1)Oc1ccccc1-3` (stereo not drawn), the pIC50 was 5.96 on Progesterone receptor [1], 6.78 against Glucocorticoid receptor [3] and 5.91 against Androgen receptor [7]. This compound also showed a pEC50 on Progesterone receptor [2] of 7.77. The compound also had an Efficacy in assay [4] of 31%. In addition, the pKi on Androgen receptor [5] is 5.46; on Progesterone receptor [6], 9.06; at Glucocorticoid receptor [8] it was 7.38. Further, the IC50 on Estrogen receptor is 1037 nM.

As for `CC1=CC(C)(C)Nc2ccc3c(c21)C(c1cc(Cl)cc(Cl)c1)Oc1ccccc1-3` (stereo not drawn), the pIC50 was < 5.00 on Progesterone receptor [1], 6.65 against Glucocorticoid receptor [3] and 5.96 against Androgen receptor [7]. The same compound had a pEC50 on Progesterone receptor [2] of 7.30. The Efficacy in assay [4] was < 20%. Moreover, the pKi is 5.59 at Androgen receptor [5], 8.77 on Progesterone receptor [6] and 7.00 on Glucocorticoid receptor [8]. Besides, the IC50 against Estrogen receptor is reported as > 10000 nM.

For the compound `CC1=CC(C)(C)Nc2ccc3c(c21)C(c1ccc(Cl)c(F)c1)Oc1ccccc1-3` (stereo not drawn), the negative-log IC50 (pIC50) was < 5.00 against Progesterone receptor [1], 6.77 at Glucocorticoid receptor [3] and 5.66 against Androgen receptor [7]. Further, the pEC50 on Progesterone receptor [2] is 7.77. Moreover, the Efficacy in assay [4] was < 20%. Moreover, the figures for the pKi at Androgen receptor [5], at Progesterone receptor [6] and on Glucocorticoid receptor [8] were 5.84, 9.39 and 7.41, respectively. This compound also showed an IC50 on Estrogen receptor of 1449 nM.

Take `CC1=CC(C)(C)Nc2ccc3c(c21)C(c1cccc(C(F)(F)F)c1)Oc1ccccc1-3` (stereo not drawn): the negative-log IC50 (pIC50) against Progesterone receptor [1] is < 5.00; against Glucocorticoid receptor [3], 6.30; on Androgen receptor [7], 6.50. At Progesterone receptor [2], this compound showed a negative-log EC50 (pEC50) of 7.89. Moreover, the Efficacy in assay [4] was < 20%. Further, the pKi at Androgen receptor [5] was 6.10; on Progesterone receptor [6], 8.59; on Glucocorticoid receptor [8] it was 7.36. Moreover, the IC50 on Estrogen receptor came out at 1537 nM.

`CC1=CC(C)(C)Nc2ccc3c(c21)C(c1ccc(C)cc1)Oc1ccccc1-3` (stereo not drawn): the pIC50 is 6.60 against Progesterone receptor [1], 6.53 against Glucocorticoid receptor [3] and 5.91 on Androgen receptor [7]. Further, the pEC50 on Progesterone receptor [2] is 7.43. The same compound yielded an Efficacy in [4] of 38%. In addition, the pKi on Androgen receptor [5] was 5.63; at Progesterone receptor [6], 8.64; at Glucocorticoid receptor [8], 7.10. Also, the IC50 against Estrogen receptor was 2395 nM.

Consider `CC1=CC(C)(C)Nc2ccc3c(c21)C(c1ccc(Br)cc1)Oc1ccccc1-3` (stereo not drawn), for which the pIC50 against Progesterone receptor [1] is 5.50; at Glucocorticoid receptor [3], 6.94; on Androgen receptor [7] it was 6.32. At Progesterone receptor [2], the pEC50 was 7.85. The compound further showed an Efficacy in assay [4] of 42%. Moreover, the pKi at Androgen receptor [5] is < 5.00; at Progesterone receptor [6], 9.26; at Glucocorticoid receptor [8], 7.17. For the same compound, the IC50 at Estrogen receptor is on record as > 10000 nM.

`CC1=CC(C)(C)Nc2ccc3c(c21)C(c1ccc(Cl)cc1)Oc1ccccc1-3` (stereo not drawn): the pIC50 on Progesterone receptor [1] is 6.22; against Glucocorticoid receptor [3], 6.47; on Androgen receptor [7], 5.81. The pEC50 at Progesterone receptor [2] was 7.85. The Efficacy in assay [4] was found to be 31%. Moreover, the pKi at Androgen receptor [5] is 5.57; on Progesterone receptor [6], 9.15; at Glucocorticoid receptor [8], 6.82. This compound also yielded an IC50 against Estrogen receptor of 1803 nM.

Consider `CC1=CC(C)(C)Nc2ccc3c(c21)C(c1cccc(Br)c1)Oc1ccccc1-3` (stereo not drawn), for which the pIC50 at Progesterone receptor [1] was 5.94; at Glucocorticoid receptor [3], 6.58; against Androgen receptor [7] it was 6.40. The compound further had a pEC50 on Progesterone receptor [2] of 8.10. In [4], this compound registered an Efficacy of 41%. Moreover, the pKi at Androgen receptor [5] is 5.67; at Progesterone receptor [6], 8.96; on Glucocorticoid receptor [8], 7.47. Also, at Estrogen receptor, the IC50 came out at 1095 nM.
